Screening data from PubChem.
Fh CTSL1 inh: counter-screen for PFM18AAP inhibitors: inhibitors of F. hepatica cathepsin L1. recombinant F. hepatica cathepsin L1, Z-Leu-Arg-MCA fluorescence. inhibition, % at 5.96 µM. actives 0.49% (n = 300,000). AID 1906;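 active = inhibition above the mean of all tested compounds plus 3 SD, set per screening campaign, cut at about 17% in these data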;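 also: 0% = plate median of test compound wells and 100% = 1 µM Z-Phe-Ala-diazomethylketone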
Neddylation inh: inhibitors of human cullin neddylation | TR-FRET cullin neddylation, biochemical | actives 0.58% (n = 360,000) | P61081+Q13564 | AID 651699 | inhibition, % at 25 µM; in the data active = inhibition above about 36%
UBC9 SUMO inh: inhibitors of human SUMOylation (UBC9); actives 0.36% (n = 290,000); AID 2006; P63279; HTRF SUMOylation assay, SAE1/SAE2 + UBC9, in vitro; inhibition, % at 35 µM; in the data active = inhibition above about 50%, passing the limit was not always enough; inconclusive = no clear call, values can overlap the other calls
Target sequence (P63279 whole entry, looked up): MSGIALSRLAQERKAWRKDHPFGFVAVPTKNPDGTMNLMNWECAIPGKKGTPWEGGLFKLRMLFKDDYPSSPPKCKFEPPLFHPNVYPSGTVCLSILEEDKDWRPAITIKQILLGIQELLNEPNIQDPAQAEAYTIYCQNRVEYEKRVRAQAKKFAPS
UCH37 inh: blocks the human deubiquitinase UCH37; Q9Y5K5; purified proteasome/UCH37, Ub-AMC cleavage fluorescence; actives 0.33% (n = 330,000); inhibition, % (no concentration beside the values);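 active = mean inhibition over replicate wells above about 20%, limit read from the data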;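 also: 0% = compound-free wells with enzyme and 100% = wells lacking proteasome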
Target sequence (Q9Y5K5 whole entry, looked up): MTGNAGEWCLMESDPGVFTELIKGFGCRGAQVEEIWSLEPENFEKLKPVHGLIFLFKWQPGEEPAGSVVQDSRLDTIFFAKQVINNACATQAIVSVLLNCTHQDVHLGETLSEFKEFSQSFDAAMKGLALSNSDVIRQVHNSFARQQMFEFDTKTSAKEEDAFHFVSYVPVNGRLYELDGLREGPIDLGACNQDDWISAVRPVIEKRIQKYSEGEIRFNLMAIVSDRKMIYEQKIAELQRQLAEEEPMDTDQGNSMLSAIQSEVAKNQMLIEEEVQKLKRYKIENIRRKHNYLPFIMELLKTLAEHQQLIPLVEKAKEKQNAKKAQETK
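assay system = human UCH37 enzyme supplied as purified proteasome complex | amount = proteasome at 0.15 nM in the dispensed enzyme solution | schedule = 30 min compound-proteasome preincubation then 25 min substrate reaction, room temperature | measured by = fluorescence, ex 355 nm, em 460 nm | benchmarks = no-proteasome wells (full inhibition) and compound-free wells (no inhibition)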
Numbers without * were called inactive; i = inactive; ? = inconclusive; nt = not tested or not shown. Most compounds without a hit are left out; they make up all but 1.4% or so of the library.

SMILES | Fh CTSL1 inh | Neddylation inh | UBC9 SUMO inh | UCH37 inh
CC1CCc2nc3ccc(S(=O)(=O)N4CCC(C(=O)NCc5ccccc5Cl)CC4)cc3c(C(=O)O)c2C1 (stereo not given) | -5 | -18 | 9 | 0
CC(=NNC(=S)NCc1ccccc1)c1ccc(Cl)s1 | nt | nt | nt | 5
CN(C)C(=O)N1CCN(S(=O)(=O)c2ccc3ccccc3c2)CC1 | -2 | -11 | 0 | 2
O=C(/C=C/c1ccc(O)c(O)c1)O[C@H](Cc1ccc(O)c(O)c1)C(=O)O | nt | nt | 69* | 3
COc1cccc2[nH]c3c(N4CCCCC4)ncnc3c12 | 9 | 45* | 25 | -78
COc1ccc(COC(=O)NN=C(C)CC(=O)Nc2c(C)cc(C)cc2C)cc1 | nt | nt | nt | 4
Cc1cc(Nc2ccccc2)c2c([N+](=O)[O-])cc(C)c(C)c2n1 | 3 | 14 | -20 | 0
CC1CCC(NC(=O)C2CCN(S(=O)(=O)c3ccc4nc5c(c(C(=O)O)c4c3)CC(C)CC5)CC2)CC1 (stereo not given) | 19* | -5 | 2 | -2
Cc1c(NC(=O)c2cc(-c3ccccc3)on2)c(=O)n(-c2ccccc2)n1C | 0 | -4 | 17 | -1
C=CCSC(N)=NN=Cc1c(O)ccc2ccccc12 | nt | nt | nt | -3
COc1ccc(OC)c(NC(=O)c2ccc(Cl)cc2)c1 | 49* | 3 | 14 | 5
CN(C)c1ccc(/C=C(\NC(=O)c2ccccc2)C(=O)N/N=C/c2ccc(C(=O)O)cc2)cc1 | 3 | 25 | -2 | nt
c1coc(-c2nnc(-c3ccco3)nn2)c1 | 23* | 4 | nt | 32*
COc1ccc(/C(O)=C2/C(=O)C(=O)N(CCCN3CCOCC3)C2c2ccc(C(C)C)cc2)cc1 (stereo not given) | nt | 0 | -2 | 20*
O=C(Cn1c(=O)oc2cc(S(=O)(=O)N3CCCCCC3)ccc21)NC1CCCCCCC1 | 17* | -6 | 32 | 0
COc1cccc(-c2nnc(SC(C(=O)c3c[nH]c4ccccc34)c3ccccc3)n2C)c1 (stereo not given) | -2 | -4 | -7 | 29*
CC(C)(C)OC1NS(=O)(=O)OCC1NCOC(Cl)(Cl)Cl (stereo not given) | 17* | 2 | 19 | 0
Cc1ccc2nc(-c3ccccc3)cn2c1 | -2 | 39* | 4 | -8
CC(C)OCCCNC(=O)c1c(N)n(N=Cc2cccs2)c2nc3ccccc3nc12 | nt | nt | nt | -286
CCCCCn1c(NC(=O)c2ccco2)c(S(=O)(=O)c2ccc(C)cc2)c2nc3ccccc3nc21 | 9 | nt | nt | -193
COc1ccc(-c2nc3ccccc3c(=O)[nH]2)cc1 | 1 | -79 | 9 | -17
N#CC(c1nc2ccccc2nc1N1CCCC1)S(=O)(=O)c1ccccc1 (stereo not given) | 0 | nt | 99 | -163
COc1ccccc1C(=O)ON=C1CCCc2c1ccc(OC)c2[N+](=O)[O-] | nt | nt | nt | 4
COc1ccc(CCNC(=O)c2cnc3n(c2=O)CCS3)cc1OC | 41* | 1 | 11 | 2
COc1ccc(C=NNC(=O)C2(O)c3ccccc3-c3ccccc32)cc1 | nt | nt | nt | 3
SMILES | Fh CTSL1 inh | Neddylation inh | UBC9 SUMO inh | UCH37 inh
CC(=NOCC(=O)Nc1ccc(C)cc1C)c1cccs1 | nt | nt | nt | 5
COc1cc(C=NNC(=O)CCn2cnc(-c3ccccc3)c2-c2ccccc2)ccc1O | nt | nt | nt | 4
C#CCOCCOCCOCCNc1nc(N2CCN(C(=O)[C@H]([C@@H](C)CC)n3cc([C@@H](N)Cc4ccc(O)cc4)nn3)CC2)nc(N2CCN(C(=O)[C@H](CCCCN)n3cc([C@@H](N)CC(C)C)nn3)CC2)n1 | 28* | nt | 0 | 0
CCCOc1ccc(-c2nn(-c3ccccc3)cc2/C=C2\SC(N)=NC2=O)cc1 | -1 | nt | 3 | -15
O=C(O)C1Nc2c(O)cccc2C2C=CCC12 (stereo not given) | -3 | 1 | 97* | 7
O=C(NN=Cc1ccco1)c1cccc(N2CCCC2=O)c1 | nt | nt | nt | 3
C=CCN1C(=O)C(Cc2ccc(F)cc2)SC1=NN=Cc1cccs1 (stereo not given) | nt | nt | nt | 2
Nc1ncnc2c1ncn2[C@@H]1O[C@H](CNCc2cccc(C#Cc3ccccc3)c2)[C@@H](O)[C@H]1O | nt | 52* | nt | -9
COc1ccc2nc(-c3ccccn3)[nH]c2c1 | 4 | 43* | 4 | -31
Cn1cnnc1SCc1ccc(C(=O)NN=Cc2cccs2)cc1 | nt | nt | nt | 10
CCCCCCCCCCCCCCCC[n+]1cccc2ccccc21 | 1 | 1 | 18 | 88*
Cc1cc(C)nc(NN=Cc2cccc(Cl)c2)n1 | nt | nt | nt | 4
CC1CCN(Cc2cc(=O)oc3cc(O)c(Cl)cc23)CC1 | 10 | nt | 55* | i
COc1ccccc1C=Nn1cnnc1 | nt | nt | nt | -9
O=C(Nc1cccs1)Nc1ccccc1Cl | 8 | -7 | 1 | 3
CCCCCCn1ccc(=N)cc1 | 0 | 2 | 9 | 7
O=[N+]([O-])c1ccc(N2CCN(c3ccccc3Cl)CC2)cn1 | 21* | -31 | 0 | 5
COc1cc(C(=O)NN=C(C)c2ccc(NC(=O)Cc3ccccc3)cc2)ccc1O | nt | nt | nt | 5
Cc1ccn2cc(CCNS(=O)(=O)c3ccc4ccccc4c3)nc2c1 | 30* | -3 | 13 | -1
O=c1cc2oc3cc(O)c(O)cc3c(-c3ccccc3O)c-2cc1O | nt | -10 | 85* | 15
CC(C)(C)OC(=O)N1CCN(C(=O)c2ncn(Cc3ccccc3)c2C(=O)N2CCN(C(=O)OC(C)(C)C)CC2)CC1 | nt | -17 | nt | 29*
CCOc1ccc(NC(=S)Nc2cccc3cnccc23)cc1 | -2 | -32 | 89* | 0
CCC(O)(CC)C(=O)NN=Cc1cc(Br)cc(Br)c1O | nt | nt | nt | -22
CC(=NO)C(C)(C)Nc1cccc(Br)c1 | nt | nt | nt | 4
NC(=S)N/N=C/c1c(O)c(Br)cc2oc3c(c12)CCCC3 | 22* | -11 | 18 | nt
SMILES | Fh CTSL1 inh | Neddylation inh | UBC9 SUMO inh | UCH37 inh
Cc1cccc(C)c1OCC(=O)N/N=C/C=C/c1ccco1 | 6 | -18 | 55* | nt
CCCc1c(C(=O)NN=Cc2cccc3ccccc23)nnn1-c1nonc1N | nt | nt | nt | 0
O=C(CCl)Nc1cc(S(=O)(=O)N2CCCCCC2)ccc1Cl | 80* | 5 | -6 | 1
COc1ccccc1Nc1cc2cc(Br)ccc2c(=O)[nH]1 | 47* | -55 | nt | 21*
CCCCCCC#Cc1cncc(C(=O)NNC(=O)Nc2cc(Cl)cc(Cl)c2)c1 | -2 | 8 | 62* | nt
O=C(COC(=O)c1ccccc1)Nc1cc(S(=O)(=O)N2CCCCCC2)ccc1Cl | nt | 10 | nt | 4
C/C(=N\Nc1ccc([N+](=O)[O-])cc1)c1ccc(C#N)cc1 | 5 | -13 | 22 | nt
O=C(COC(=O)c1ccccc1O)Nc1cc(S(=O)(=O)N2CCCCCC2)ccc1Cl | nt | 49* | nt | -10
O=C1CSC(=Nc2ccccc2[N+](=O)[O-])N1 | -3 | -20 | 12 | 29*
CC1(c2ccccc2)NC(=O)N(CC(=O)Nc2ccccc2N2CCCC2)C1=O (stereo not given) | 18* | -1 | nt | 1
COc1ccc2oc(C(=O)OCC(=O)N(C)CC(=O)Nc3ccc(F)cc3)c(C)c2c1 | 12 | 47* | nt | -35
O=C(c1cccn2c(=O)c3cc(Cl)ccc3nc12)N1CCOCC1 | 5 | nt | 52* | -459
COc1ccc(C(=O)Nc2ccccc2C(=O)NC(C(=O)NCc2ccco2)C(C)C)cc1 (stereo not given) | 48* | -13 | 39 | -8
Cn1cc(C(=O)c2ccc(Cl)cc2Cl)cc1C(=O)NN=C(N)COc1ccccc1 | nt | nt | nt | 1
